# Measurements: ChEMBL document CHEMBL1126709, “Structure-activity relationship studies at the benzodiazepine receptor (BZR): a comparison of the substitutent effects of pyrazoloquinolinone analogs” (J Med Chem, 1993)
# What was measured:
# [1] = molecular target: GABA-A receptor; anion channel; experiment: Partial agonistic activity against specific binding of [3H]-Ro-15-1788 to GABA-A Benzodiazepine receptor in rat cortex
# Procedure, shortened: (§1)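 Rat brain (Sprague-Dawley) cortex homogenized in 50 mM Tris-citrate pH 7.4, centrifuged at 20000g, washed five times and stored at -80 °C. About 0.12 mg protein was incubated with [3H]Ro15-1788 (1 nM final) for 1 h at 0–4 °C. Nonspecific binding was defined with 10 μM Ro14-7437. Bound label was separated by filtration and counted by scintillation. IC50 was taken from 10-concentration curves run in triplicate.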
# [2] = molecular target: GABA-A receptor; anion channel (Rattus norvegicus) (UniProt O09028+P15431+P18506+P18508+P19969+P20236+P23574+P23576+P28471+P28473+P30191+P62813+P63079+P63138+Q91ZM7+Q9ES14); experiment: Relative binding to GABA-A receptor in the presence and absence of GABA; assay type: protein-complex assay
# Procedure, shortened: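 GABA shift ratio is IC50 without GABA divided by IC50 with GABA. Both were measured as [3H]Ro15-1788 (1 nM) displacement in washed rat cortical membranes, 1 h at 0–4 °C, with filtration and scintillation counting. The GABA arm also contained NaCl (400 mM) and GABA (200 mM, as printed). Curves used 10 concentrations in triplicate.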
# [3] = molecular target: GABA-A receptor; anion channel; experiment: Specific binding of [3H]Ro-151788 to GABA-A Benzodiazepine receptor in rat cortex; procedure, shortened: as §1
SMILES,IC50 [1] [nM],Ratio [2],IC50 [3] [nM]
O=C1C2C=Nc3ccccc3C2=NN1c1ccc(Cl)cc1 (stereo not drawn) [CGS-9896],0.56,1.07,–
O=c1c2cnc3ccc(Cl)cc3c2[nH]n1-c1ccccc1Cl,–,1.34,8
O=C1C2C=Nc3ccccc3C2=NN1c1ccccc1 (stereo not drawn) [CGS-8216],0.13,0.99,–
COc1ccc(-n2nc3c4ccccc4[nH]cc-3c2=O)cc1,0.38,0.94,–
O=c1c2cnc3ccccc3c2[nH]n1-c1ccccc1Cl,–,1,70
COc1ccccc1-n1[nH]c2c(cnc3ccccc32)c1=O,–,–,990
O=c1c2cnc3ccccc3c2[nH]n1-c1cccc(Cl)c1,–,1.7,3.9
O=c1c2cnc3ccc(Cl)cc3c2[nH]n1-c1ccc(Cl)cc1,–,1.47,4

# Continued by falling IC50 [3], values first:
IC50 [1] [nM],Ratio [2],IC50 [3] [nM],SMILES
–,0.97,2.1,COc1ccc2c(c1)ncc1c(=O)n(-c3ccccc3)[nH]c12
–,1.1,0.58,COc1cccc(-n2[nH]c3c(cnc4ccccc43)c2=O)c1
–,0.91,0.38,COc1ccc2ncc3c(=O)n(-c4ccccc4)[nH]c3c2c1
–,1.1,0.24,O=c1c2cnc3ccc(Cl)cc3c2[nH]n1-c1ccccc1
